# Compound activity (PubChem BioAssay)
# The list is not random: actives were taken first. Their share in the collection is about 1.4%.
# HTR5A inv ctr = HTR5A inverse agonism, opioid heterodimer counter-screen; P47898; HTR5A cell line, luminescence; inhibition, % at 9.3 µM; actives 0.083% (n = 340,000); AID 504634; in the data active = inhibition mostly above about 23%, no sharp cut-off; inactive = mostly below about 18%;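 also: 0% = cells with DMSO and 100% = no-cell wells with DMSO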
# Target sequence (P47898 whole entry, looked up): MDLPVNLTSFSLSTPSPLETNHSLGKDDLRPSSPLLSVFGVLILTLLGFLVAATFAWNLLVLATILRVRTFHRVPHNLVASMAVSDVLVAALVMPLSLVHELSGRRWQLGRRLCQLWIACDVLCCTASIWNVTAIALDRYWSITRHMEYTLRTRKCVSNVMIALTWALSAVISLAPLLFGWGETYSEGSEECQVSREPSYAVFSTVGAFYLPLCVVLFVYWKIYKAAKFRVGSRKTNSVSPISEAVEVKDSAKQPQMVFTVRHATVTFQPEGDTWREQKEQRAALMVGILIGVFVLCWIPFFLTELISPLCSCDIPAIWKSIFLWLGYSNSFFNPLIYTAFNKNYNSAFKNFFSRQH
# HTR5A ag = HTR5A agonism, opioid heterodimer counter-screen; P47898; activation, % at 9.3 µM; actives 0.61% (n = 340,000); HTR5A agonist assay, luminescence, cell-based; AID 504692; in the data active = activation mostly above about 9.5%, no sharp cut-off; inactive = mostly below about 7.6%;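 also: 0% = cells with vehicle only and 100% = reference agonist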
# OPRM1-OPRD1 ag = agonists of human mu-delta opioid receptor heterodimerization. P35372+P41143. cells, OPRM1-OPRD1 heterodimerization, luminescence. activation, % at 9.3 µM. actives 0.3% (n = 340,000); in the data active = activation above about 18%;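 also: 0% = vehicle-treated cells and 100% = reference agonist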
# Hep lipid drop = hepatic lipid droplet formation modulation. AML12 mouse hepatocytes, oleate lipid droplets, BODIPY imaging. inhibition, % at 6.5 µM. actives 0.4% (n = 240,000). AID 1656;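 active = lipid droplet intensity inhibited by at least 50%, with more than 500 cells counted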
#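 Material: mouse AML12 hepatocyte cell line, fixed after treatment; Timing: compound with oleate, overnight; Technique: high-content imaging of BODIPY-stained droplets and DAPI nuclei; Probe or stimulus: oleate, 100 µM final; Dosing: compound at 6.5 µM only.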
# MOR-DOR inv ag = mu-delta opioid heterodimer inverse agonism | cell-based MOR-DOR heterodimer luminescence | inhibition, % at 9.3 µM | actives 0.21% (n = 340,000) | AID 504357; in the data active = inhibition above about 22%, passing the limit was not always enough;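 also: 0% = cells with DMSO and 100% = wells without cells with DMSO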
# Hep lipid conf = hepatic lipid droplet formation inhibition, confirmed. shares compounds with Hep lipid drop. AML12 mouse hepatocytes, BODIPY lipid droplet imaging; droplets induced with 100 µM oleic acid. inhibition, % at 5.2 µM. actives 65% (n = 870);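 active = inhibition of lipid droplet metric at least 50%, with more than 300 cells in each of four replicates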;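 also: plate controls were DMSO with oleic acid for no effect and 5 µM Triacsin-C for full effect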
# AML12 cytotox = AML12 hepatocyte cytotoxicity (counter-screen); z-score at 5 µM; AML12 mouse hepatocytes, DAPI nuclear morphology cytotoxicity imaging; active compounds read high; cells fed 100 µM oleate overnight; AID 463200; actives 3% (n = 870); shares compounds with Hep lipid drop; in the data active = z-score above about 6.3;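 also: compound exposure lasted overnight at 37 °C before fixation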
# AML12 tox conf = AML12 hepatocyte cytotoxicity, confirmed; cytotoxicity, % at 50 µM; AID 463219; shares compounds with Hep lipid drop; 530 tested, under 10 active; AML12 mouse hepatocyte viability, ATP luminescence; cells loaded with 100 µM oleic acid;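 active = cytotoxicity above 50% in each of four replicates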;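 also: compound exposure lasted overnight at 37 °C before the ATP read; 0% = DMSO-treated cells and 100% = wells with no cells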
# Numbers without * were called inactive; / = no result shown.
SMILES,HTR5A inv ctr,HTR5A ag,OPRM1-OPRD1 ag,Hep lipid drop,MOR-DOR inv ag,Hep lipid conf,AML12 cytotox,AML12 tox conf
CCN1CCN(c2cc(C)c3cc(NC(=O)CCC(=O)Nc4ccc(OC)cc4OC)ccc3n2)CC1,8,-2,-1,89*,7,94*,0.97,16
C=CCSc1n[nH]c(-c2ccc(OCCCC)cc2)n1,-18,3,7,54*,-39,98*,0.3,13
CCN1C(=O)[C@@H]2[C@@H](c3ccc(-c4ccc(C(C)=O)cc4)cc3)N3CCCC[C@@]3(C(=O)OC)[C@@H]2C1=O,2,-1,0,/,-1,/,/,/
CCCc1ccc(C(=O)NNC(=O)c2ccc(Br)cc2)cc1,-1,0,3,-9,-13,/,/,/
COc1ccc(OC)c(CCNC(=O)C(C)n2nc(C)c3c(C)n(-c4ccc(C)cc4)nc3c2=O)c1 (stereo not given),-2,1,-1,60*,4,99*,-0.052,22
COc1ccc(CNC(=O)CN2C(=O)NC(C)(c3cccc4ccccc34)C2=O)cc1OC (stereo not given),-12,4,-1,78*,4,105*,-0.25,14
CCOC(=O)N1CCC(=NNC(=O)c2ccc(O)cc2)CC1,-11,4,0,24,-2,/,/,/
CCCC1O[C@@H]2C[C@H]3[C@@H]4CCC5=CC(=O)C=C[C@]5(C)[C@H]4[C@@H](O)C[C@]3(C)[C@]2(C(=O)CO)O1 (stereo not given in full),1,0,-2,118*,11,113*,2.3,22
N/C(=N\OC(=O)c1ccc2ccccc2c1)c1ccncc1,-14,5,12,8,-85,/,/,/
COc1ccc2c(c1)c(CC(=O)Nc1ccc(C)cc1)c(C)n2C(=O)c1ccc(Cl)cc1,-9,-5,-1,80*,6,106*,0.051,30
Cc1ccc(NNC(=O)c2cc(C)on2)c(C)c1,-17,3,-5,-5,23,/,/,/
CC(C)OC(=O)/C(=C/c1ccc2c(c1)c1ccccc1n2C)NC(=O)c1ccccc1,9,5,-1,53*,4,96*,-0.2,-6
COc1ccc(S(=O)(=O)N(C)CC(=O)NCCCN2CCOCC2)cc1C,8,-2,-3,/,16,/,/,/
CC1CC(C)CN(C(=O)c2ccc3c(c2NCCO)C(=O)c2ccccc2C3=O)C1 (stereo not given),3,-1,7,91*,-46,115*,-0.98,37
CC(C)Oc1ccc(C(=O)Nc2ccc(N3CCN(C(=O)c4ccco4)CC3)cc2)cc1,-7,3,0,69*,1,57,-0.23,-4
Cc1cc(C)n2nc(C(=O)N/N=C/c3c4ccccc4cc4ccccc34)nc2n1,7,3,-1,66*,6,103*,0.3,38
Cc1cccc(NC(=O)c2cc(-c3cc(C)c(C)cc3O)n[nH]2)c1,7,-2,4,/,-19,/,/,/
Cc1sc2ncnc(N3CCCCC3C)c2c1C (stereo not given),-5,1,3,/,-18,/,/,/
CCn1c(O)c(/C=C/C=C/C=Nc2ccccc2)sc1=S,-2,1,4,15,-22,/,/,/
CCCCCC(O)(c1ccc(OC)cc1)C(CN1CCOCC1)c1ccccc1 (stereo not given),6,-2,0,30,2,/,/,/
CCOc1ccc(CCNC(=O)CN2CCN(Cc3ccccc3C)C2=O)cc1OCC,-7,3,-3,83*,13,107*,-0.059,12
OCCCNc1cc(-c2ccnc(Nc3cccc(Cl)c3)n2)ccn1,22,-8,1,77*,-4,90*,27*,/
COc1ccc(OC)c(NC(=O)c2ccc(OCC(=O)N3CCOCC3)c(OC)c2)c1,-9,3,0,/,-2,/,/,/
Cc1ccc(-n2cc(CNC(C)Cn3cncn3)c(-c3ccc(F)cc3)n2)cc1 (stereo not given),3,-1,-1,-5,6,/,/,/
CCCCn1c(O)c(/C=C/C=C/C=Nc2ccccc2)sc1=S,1,0,1,61*,-6,34,0.24,/
SMILES,HTR5A inv ctr,HTR5A ag,OPRM1-OPRD1 ag,Hep lipid drop,MOR-DOR inv ag,Hep lipid conf,AML12 cytotox,AML12 tox conf
O=c1ccc(-c2ccc(S(=O)(=O)Nc3ccccc3Cl)o2)n[nH]1,0,6,-2,5,11,/,/,/
CC(=O)Nc1ccc(-c2csc(NC(=O)Cc3ccccc3F)n2)cc1,4,-2,-2,58*,9,75*,-0.2,-5
COc1ccc(C(=O)CCC(=O)NCCc2c[nH]c3ccccc23)cc1OC,-14,5,-2,124*,8,99*,0.65,16
C/C(CC(=O)Nc1cccc(F)c1)=N\NC(=O)c1ccncc1,17,6,-2,-16,11,/,/,/
C=C(C)[C@@H]1CC[C@]2(C(=O)O)CC[C@]3(C)C(CCC4[C@@]5(C)CC[C@H](O)C(C)(C)C5CC[C@]43C)C12 (stereo not given in full),-27,6,0,58*,2,20,0.66,/
CN(C)c1ccc(C=NCC2COc3ccccc3O2)cc1 (stereo not given),19,-1,-1,13,8,/,/,/
Cc1cccc(CN2C(=O)N/C(=C/c3cc(C)n(-c4cc(C)ccn4)c3C)C2=O)c1,-23,-3,-2,81*,12,105*,-0.23,7
Cc1cc(C(=O)CN2C(=O)c3ccccc3S2(=O)=O)c(C)n1-c1ccccc1,-9,1,-2,65*,15,24,-0.28,/
COc1ccc(CC(=O)N/N=C/c2sccc2C)cc1,-7,2,-3,4,14,/,/,/
COc1ccc(S(=O)(=O)N2CCOCC2)cc1NC(=O)c1ccccc1C,10,3,-2,51*,10,-13,-0.58,/
O=C(NCc1cccnc1)Nc1cccc(Cl)c1,6,-2,-1,/,6,/,/,/
COc1ccc(C(C(=O)NC(C)(C)C)N(CC2CCCO2)C(=O)CCC(=O)Nc2cc(C)on2)cc1 (stereo not given),-7,6,-3,58*,15,90*,-0.95,0
COc1ccc(N=C/C=C2/C=C(c3ccccc3)OC(C)(C)O2)cc1,-2,1,-4,61*,22,-8,-0.054,/
CCN(Cc1ccccc1)C(=O)C1CCN(C(=O)Nc2ccccc2)CC1,-13,-1,0,77*,2,104*,-1.7,8
CN(C)C(CNC(=O)c1ccc(-c2ccccc2)cc1)c1ccccc1 (stereo not given),-10,3,6,-6,-46,/,/,/
CN1CCN/C1=C(/C(Cl)=C(Cl)Cl)[N+](=O)[O-],-2,1,0,4,2,/,/,/
